M4 antag: human M4 muscarinic receptor antagonists, primary screen, CHO cells, Fluo-8 calcium fluorescence; Muscarinic acetylcholine receptor M4 (Homo sapiens), P08173; CHO-hM4 cells, ACh EC80; inhibition, % at 3 µM; actives 0.73% (n = 360,000); AID 624125, 2012;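 active means inhibition above its plate's cutoff, the mean inhibition of sample wells plus 3 SD, cut at about 27% in these data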;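 further: 0% = acetylcholine EC80 with DMSO and 100% = DMSO without agonist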
M5 antag: human M5 muscarinic receptor antagonists, primary screen, CHO cells, Fluo-8 calcium fluorescence; Muscarinic acetylcholine receptor M5 (Homo sapiens), P08912; CHO-hM5 cells, ACh EC80; inhibition, % at 3 µM; actives 0.59% (n = 360,000); AID 624040, 2012;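 active means inhibition above a per-plate cutoff, the mean of that plate's test compounds plus 3 SD, cut at about 27% in these data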;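 further: 0% = acetylcholine EC80 with DMSO and 100% = DMSO without agonist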
M5 ag: human M5 muscarinic receptor agonists, primary screen, CHO-K1 cells, Fluo-8 calcium fluorescence; Muscarinic acetylcholine receptor M5 (Homo sapiens), P08912; CHO-K1 hM5 cells; 0% DMSO wells, 100% maximal acetylcholine response; activation, % at 3 µM; actives 0.19% (n = 360,000);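 active means activation above the run's mean over test compounds plus 3 SD, cut at about 23% in these data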;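 further: signal is peak over basal fluorescence ratio across the kinetic read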
M4 ag: human M4 muscarinic receptor agonists, primary screen, CHO-K1 cells, Fluo-8 calcium fluorescence | Muscarinic acetylcholine receptor M4 (Homo sapiens), P08173 | CHO-K1 hM4/Gqi5; vehicle 0%, full acetylcholine response 100% | activation, % at 3 µM | actives 0.14% (n = 360,000) | AID 624127, 2012;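 active means activation above the run mean over all test wells plus 3 SD, cut at about 32% in these data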;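 further: peak over basal fluorescence ratio per well then scaled between controls; 0% = DMSO wells and 100% = acetylcholine at EC100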
M5 PAM: human M5 muscarinic receptor positive allosteric modulators, primary screen, CHO-K1 cells, Fluo-8 calcium fluorescence; CHO-K1 hM5, ACh EC20 PAM; 0% = ACh EC20, 100% = ACh EC100; AID 624038, 2012; actives 0.3% (n = 360,000); activation, % at 3 µM;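 active means activation above the run cutoff, the mean activation of all test compounds plus 3 SD, cut at about 18% in these data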
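System: CHO-K1 cell line with stable human muscarinic M5 receptor expression | Also added: EC20 acetylcholine as agonist stimulus | Compound: One concentration, 3 µM final (nominal) | Timing: Fluo-8 loading 80 min at 37 °C plus 30 min room temperature | Measured by: Fluo-8 calcium dye fluorescence, kinetic read | Read-out basis: % activation, ACh-normalized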
M4 PAM: human M4 muscarinic receptor positive allosteric modulators, primary screen, CHO-K1 cells, Fluo-8 calcium fluorescence | Muscarinic acetylcholine receptor M4 (Homo sapiens), P08173 | CHO-K1 hM4/Gqi5, ACh EC20; 0% = ACh EC20, 100% = maximal ACh | activation, % at 3 µM | actives 0.4% (n = 360,000) | AID 624126, 2012;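 active means activation above its plate's cutoff, the mean activation of sample wells plus 3 SD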
Numbers without * were called inactive. Most compounds without a hit are left out; they make up all but 1.8% or so of the library.

SMILES	M4 antag	M5 antag	M5 ag	M4 ag	M5 PAM	M4 PAM
C[N+]1(CC(O)c2ccccc2)CCCCCC1 (configuration not stated)	12	-2	-22	1	-5	-7
CCCn1c(C(CO)Nc2nc(C)cs2)nc2ccccc21 (configuration not stated)	-15	11	-2	0	-3	7
COc1ccc(CN(C(=O)c2snc(C(N)=O)c2N)C(C(=O)NC2CCCC2)c2cc(OC)ccc2OC)cc1 (configuration not stated)	0	9	-2	0	-4	-5
CCCCCCCCCCCCCCCC[n+]1ccc(/C=N/O)cc1	14	28*	-7	1	-17	-13
O=C(C[n+]1cc(-c2ccccc2)n2c1CCC2)Nc1nc(-c2ccc(F)cc2)cs1	10	7	-8	0	1	-5
COC(=O)[C@@]1(Cc2ccccc2)[C@H]2C(=O)N(C)C(=O)[C@H]2[C@H]2CN=C(SC)N21	-8	-10	2	1	-3	2
Cc1cc(OCCCC(=O)Nc2cccc(-n3cnnn3)c2)ccc1Cl	13	27*	6	19	-17	-14
CCOC(=O)/C=c1\s/c(=C\c2ccc(C)cc2)c(=O)n1CC(=O)NCc1ccco1	-17	-2	-3	1	-2	19*
COC(=O)c1ccccc1Nc1ccnc(Cl)n1	-8	8	-4	0	-5	-4
CC[C@H]1O[C@H](C)CC2=C1C(=O)OC(C)(C)O2	-5	2	2	10	-1	23*
CC(=O)N1CCN(Cc2nc(C(c3ccccc3)c3ccccc3)no2)CC1	3	4	-10	1	-17	-6
O=C(/C=C\c1cn(-c2ccccc2)nc1-c1ccc2c(c1)OCCO2)N1CCOCC1	1	3	7	5	-2	-4
Cc1cc([N+](=O)[O-])ccc1NCc1ccccc1	16	12	-7	11	-21	-15
CC1C(=O)N(Cc2cn(CCC3OCCCO3)nn2)CCS(=O)(=O)N1Cc1ccc(-c2ccc(F)cc2)cc1 (configuration not stated)	-2	7	1	17	-8	-9
COc1ccc(OC)c(C(=O)CCCC(=O)c2cc(OC)ccc2OC)c1	31*	4	-5	2	-5	-6
O=C(COC(=O)c1cc([N+](=O)[O-])ccc1NCCO)Nc1cccc(S(=O)(=O)N2CCCC2)c1	35*	15	-4	5	-9	-15
COc1cccc(C=NCCCN=Cc2cccc(OC)c2O)c1O	13	10	1	0	-2	-5
COc1ccc(-c2coc3c(C(=O)Nc4cccc(NS(C)(=O)=O)c4)cccc23)c(C)c1	6	6	-1	3	-10	-1
CC(C)CSC1=NSC2=NC(=O)/C(=C\c3coc4ccccc4c3=O)C(=N)N12	52*	68*	168*	89*	-23	-21
CC(=O)Nc1cc(-c2ccc(C(=O)N3CCOCC3)cc2)cn2c(-c3cccc(C(F)(F)F)c3)cnc12	-1	0	1	1	0	5
CCC(C)Sc1ccc(-c2nc3ccccn3c2NCc2ccccc2)cc1OC (configuration not stated)	29*	16	0	14	-28	-6
CCOC(=O)NN=C1CN(S(=O)(=O)c2ccc(C)cc2)C1	14	9	-3	0	-3	-9

High-throughput results: PubChem, The Scripps Research Institute Molecular Screening Center
